According to ChEMBL document CHEMBL2346629, “Discovery and characterization of novel allosteric FAK inhibitors” (Eur J Med Chem, 2013):

Legend:
[1] = biological target: Tyrosine-protein kinase JAK1 (Homo sapiens) (UniProt P23458); assay: Inhibition of JAK1 (unknown origin) using [gamma-33P]ATP assessed as residual activity at 3 uM
Procedure, shortened: (§1)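 Radiometric kinase profiling service covering 288 kinases (261 wild-type, 27 mutant). Inhibition was read as incorporation from [γ-³³P]ATP.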

[2] = biological target: Serine/threonine-protein kinase PLK1 (Homo sapiens) (UniProt P53350); assay: Inhibition of PLK1 (unknown origin) using [gamma-33P]ATP assessed as residual activity at 3 uM
[3] = biological target: Casein kinase I isoform gamma-1 (Homo sapiens) (UniProt Q9HCP0); assay: Inhibition of CK1g1(unknown origin) using [gamma-33P]ATP assessed as residual activity at 3 uM
Procedure, shortened: (§2)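 Reaction Biology HotSpot radiometric profiling panel of 288 kinases (261 wild-type, 27 mutant). Kinase activity was read out by incorporation of [γ-33P]ATP.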

[4] = biological target: Serine/threonine-protein kinase MARK1 (Homo sapiens) (UniProt Q9P0L2); assay: Inhibition of MARK1 (unknown origin) using [gamma-33P]ATP assessed as residual activity at 3 uM
Procedure, shortened: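 Contract radiometric panel screen of 288 kinases (261 wild-type, 27 mutant). Inhibition was read by [gamma-33P]ATP radioactivity incorporation.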

[5] = biological target: Ephrin type-B receptor 1 (Homo sapiens) (UniProt P54762); assay: Inhibition of EPHB1 (unknown origin) using [gamma-33P]ATP assessed as residual activity at 3 uM; procedure, shortened: as §2
[6] = biological target: SRSF protein kinase 1 (Homo sapiens) (UniProt Q96SB4); assay: Inhibition of SRPK1 (unknown origin) using [gamma-33P]ATP assessed as residual activity at 3 uM
[7] = biological target: G protein-coupled receptor kinase 5 (Homo sapiens) (UniProt P34947); assay: Inhibition of GRK5 (unknown origin) using [gamma-33P]ATP assessed as residual activity at 3 uM; procedure, shortened: as §1
[8] = biological target: Tyrosine-protein kinase FRK (Homo sapiens) (UniProt P42685); assay: Inhibition of FRK (unknown origin) using [gamma-33P]ATP assessed as residual activity at 3 uM; procedure, shortened: as §1
[9] = biological target: Serine/threonine-protein kinase TAO3 (Homo sapiens) (UniProt Q9H2K8); assay: Inhibition of TAOK3 (unknown origin) using [gamma-33P]ATP assessed as residual activity at 3 uM
[10] = biological target: Protein kinase C gamma type (Homo sapiens) (UniProt P05129); assay: Inhibition of PKCgamma (unknown origin) using [gamma-33P]ATP assessed as residual activity at 3 uM
[11] = biological target: Mitogen-activated protein kinase kinase kinase kinase 4 (Homo sapiens, UniProt O95819); assay: Inhibition of HGK (unknown origin) using [gamma-33P]ATP assessed as residual activity at 3 uM
[12] = biological target: Calcium/calmodulin-dependent protein kinase type II subunit beta (Homo sapiens) (UniProt Q13554); assay: Inhibition of CAMK2b (unknown origin) using [gamma-33P]ATP assessed as residual activity at 3 uM
Procedure, shortened: (§3)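 Radiometric profiling across 288 kinases (261 wild-type, 27 mutant), run as an outsourced service. Inhibition read out as [gamma-33P]ATP incorporation into substrate.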

[13] = biological target: Serine/threonine-protein kinase Nek4 (Homo sapiens) (UniProt P51957); assay: Inhibition of NEK4 (unknown origin) using [gamma-33P]ATP assessed as residual activity at 3 uM
[14] = biological target: Ephrin type-B receptor 4 (Homo sapiens) (UniProt P54760); assay: Inhibition of EPHB4 (unknown origin) using [gamma-33P]ATP assessed as residual activity at 3 uM; procedure, shortened: as §2
[15] = biological target: Macrophage-stimulating protein receptor (Homo sapiens) (UniProt Q04912); assay: Inhibition of RON (unknown origin) using [gamma-33P]ATP assessed as residual activity at 3 uM
[16] = biological target: High affinity nerve growth factor receptor (Homo sapiens) (UniProt P04629); assay: Inhibition of TRKA (unknown origin) using [gamma-33P]ATP assessed as residual activity at 3 uM
[17] = biological target: Tyrosine-protein kinase JAK2 (Homo sapiens) (UniProt O60674); assay: Inhibition of JAK2 (unknown origin) using [gamma-33P]ATP assessed as residual activity at 3 uM; procedure, shortened: as §1
[18] = biological target: Serine/threonine-protein kinase 24 (Homo sapiens) (UniProt Q9Y6E0); assay: Inhibition of MST3 (unknown origin) using [gamma-33P]ATP assessed as residual activity at 3 uM
[19] = system: Serine/threonine-protein kinase Chk2 (Homo sapiens), O96017 [I157T]; assay: Inhibition of CHK2 I157T mutant (unknown origin) using [gamma-33P]ATP assessed as residual activity at 3 uM
[20] = biological target: Serine/threonine-protein kinase BRSK1 (Homo sapiens) (UniProt Q8TDC3); assay: Inhibition of BRSK1 (unknown origin) using [gamma-33P]ATP assessed as residual activity at 3 uM; procedure, shortened: as §3
[21] = biological target: Protein kinase C theta type (Homo sapiens) (UniProt Q04759); assay: Inhibition of PKCtheta (unknown origin) using [gamma-33P]ATP assessed as residual activity at 3 uM
[22] = biological target: Hepatocyte growth factor receptor (Homo sapiens) (UniProt P08581); assay: Inhibition of c-MET (unknown origin) using [gamma-33P]ATP assessed as residual activity at 3 uM
[23] = biological target: Cyclin-dependent kinase 2/cyclin E1 (Homo sapiens) (UniProt P24864+P24941); assay: Inhibition of CDK2/cyclinE (unknown origin) using [gamma-33P]ATP assessed as residual activity at 3 uM; type: protein-complex assay; procedure, shortened: as §3
[24] = biological target: Fibroblast growth factor receptor 3 (Homo sapiens) (UniProt P22607); assay: Inhibition of FGFR3 (unknown origin) using [gamma-33P]ATP assessed as residual activity at 3 uM; procedure, shortened: as §2
[25] = biological target: Dual specificity protein kinase TTK (Homo sapiens) (UniProt P33981); assay: Inhibition of TTK (unknown origin) using [gamma-33P]ATP assessed as residual activity at 3 uM
[26] = biological target: Epidermal growth factor receptor (Homo sapiens) (UniProt P00533); assay: Inhibition of EGFR (unknown origin) using [gamma-33P]ATP assessed as residual activity at 3 uM; procedure, shortened: as §2
[27] = biological target: Tyrosine-protein kinase receptor TYRO3 (Homo sapiens) (UniProt Q06418); assay: Inhibition of TYRO3 (unknown origin) using [gamma-33P]ATP assessed as residual activity at 3 uM
[28] = biological target: Calcium/calmodulin-dependent protein kinase type II subunit delta (Homo sapiens) (UniProt Q13557); assay: Inhibition of CAMK2d (unknown origin) using [gamma-33P]ATP assessed as residual activity at 3 uM; procedure, shortened: as §3
[29] = biological target: Testis-specific serine/threonine-protein kinase 1 (Homo sapiens) (UniProt Q9BXA7); assay: Inhibition of STK22D (unknown origin) using [gamma-33P]ATP assessed as residual activity at 3 uM
[30] = biological target: Tyrosine-protein kinase JAK3 (Homo sapiens) (UniProt P52333); assay: Inhibition of JAK3 (unknown origin) using [gamma-33P]ATP assessed as residual activity at 3 uM; procedure, shortened: as §1
[31] = biological target: Receptor-interacting serine/threonine-protein kinase 2 (Homo sapiens) (UniProt O43353); assay: Inhibition of RIPK2 (unknown origin) using [gamma-33P]ATP assessed as residual activity at 3 uM

Tyrosine-protein kinase JAK3 (Homo sapiens), sequence (P52333 whole entry): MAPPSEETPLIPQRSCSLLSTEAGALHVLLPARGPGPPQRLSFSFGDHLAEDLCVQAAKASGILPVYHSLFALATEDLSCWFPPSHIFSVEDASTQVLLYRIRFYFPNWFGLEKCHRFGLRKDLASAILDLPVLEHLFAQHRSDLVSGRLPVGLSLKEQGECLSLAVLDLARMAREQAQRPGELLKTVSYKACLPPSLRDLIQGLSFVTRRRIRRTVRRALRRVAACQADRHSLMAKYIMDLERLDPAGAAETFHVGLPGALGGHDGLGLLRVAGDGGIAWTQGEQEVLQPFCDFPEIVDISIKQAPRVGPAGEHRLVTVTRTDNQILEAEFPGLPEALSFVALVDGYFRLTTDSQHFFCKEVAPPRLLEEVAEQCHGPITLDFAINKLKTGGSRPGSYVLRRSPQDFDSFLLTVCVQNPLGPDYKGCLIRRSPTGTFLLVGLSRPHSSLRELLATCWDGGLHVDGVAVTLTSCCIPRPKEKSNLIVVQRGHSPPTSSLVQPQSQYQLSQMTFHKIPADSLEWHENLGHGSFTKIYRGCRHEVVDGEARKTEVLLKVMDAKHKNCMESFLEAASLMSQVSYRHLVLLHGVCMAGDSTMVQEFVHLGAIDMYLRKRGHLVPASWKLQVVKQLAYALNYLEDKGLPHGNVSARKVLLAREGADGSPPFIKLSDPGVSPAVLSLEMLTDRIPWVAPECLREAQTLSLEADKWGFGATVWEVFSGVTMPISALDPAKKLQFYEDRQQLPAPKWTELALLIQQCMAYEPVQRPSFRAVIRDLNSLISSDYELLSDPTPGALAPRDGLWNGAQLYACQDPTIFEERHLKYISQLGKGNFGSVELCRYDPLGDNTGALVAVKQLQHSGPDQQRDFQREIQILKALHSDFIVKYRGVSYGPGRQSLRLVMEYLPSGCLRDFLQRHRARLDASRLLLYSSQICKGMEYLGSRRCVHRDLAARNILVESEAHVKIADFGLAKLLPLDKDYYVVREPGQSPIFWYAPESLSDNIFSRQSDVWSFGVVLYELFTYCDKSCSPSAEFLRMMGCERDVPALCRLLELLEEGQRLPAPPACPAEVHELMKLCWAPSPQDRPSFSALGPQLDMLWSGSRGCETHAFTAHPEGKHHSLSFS
G protein-coupled receptor kinase 5 (Homo sapiens), sequence (P34947 whole entry, looked up): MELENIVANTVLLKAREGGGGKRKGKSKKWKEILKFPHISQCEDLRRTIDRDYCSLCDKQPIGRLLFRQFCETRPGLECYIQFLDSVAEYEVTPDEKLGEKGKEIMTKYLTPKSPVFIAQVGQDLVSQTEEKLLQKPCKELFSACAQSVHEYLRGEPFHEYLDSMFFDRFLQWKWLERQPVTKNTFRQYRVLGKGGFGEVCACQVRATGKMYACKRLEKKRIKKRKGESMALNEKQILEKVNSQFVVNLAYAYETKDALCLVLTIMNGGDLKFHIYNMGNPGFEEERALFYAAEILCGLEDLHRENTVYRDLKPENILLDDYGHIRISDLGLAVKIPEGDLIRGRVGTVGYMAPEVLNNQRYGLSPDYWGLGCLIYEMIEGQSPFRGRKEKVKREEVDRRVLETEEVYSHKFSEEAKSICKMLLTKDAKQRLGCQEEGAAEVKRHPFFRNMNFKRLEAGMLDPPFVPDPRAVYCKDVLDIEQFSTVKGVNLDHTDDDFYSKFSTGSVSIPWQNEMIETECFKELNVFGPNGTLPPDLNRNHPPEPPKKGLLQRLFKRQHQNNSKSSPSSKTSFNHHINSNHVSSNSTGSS
Serine/threonine-protein kinase TAO3 (Homo sapiens), sequence (Q9H2K8 whole entry): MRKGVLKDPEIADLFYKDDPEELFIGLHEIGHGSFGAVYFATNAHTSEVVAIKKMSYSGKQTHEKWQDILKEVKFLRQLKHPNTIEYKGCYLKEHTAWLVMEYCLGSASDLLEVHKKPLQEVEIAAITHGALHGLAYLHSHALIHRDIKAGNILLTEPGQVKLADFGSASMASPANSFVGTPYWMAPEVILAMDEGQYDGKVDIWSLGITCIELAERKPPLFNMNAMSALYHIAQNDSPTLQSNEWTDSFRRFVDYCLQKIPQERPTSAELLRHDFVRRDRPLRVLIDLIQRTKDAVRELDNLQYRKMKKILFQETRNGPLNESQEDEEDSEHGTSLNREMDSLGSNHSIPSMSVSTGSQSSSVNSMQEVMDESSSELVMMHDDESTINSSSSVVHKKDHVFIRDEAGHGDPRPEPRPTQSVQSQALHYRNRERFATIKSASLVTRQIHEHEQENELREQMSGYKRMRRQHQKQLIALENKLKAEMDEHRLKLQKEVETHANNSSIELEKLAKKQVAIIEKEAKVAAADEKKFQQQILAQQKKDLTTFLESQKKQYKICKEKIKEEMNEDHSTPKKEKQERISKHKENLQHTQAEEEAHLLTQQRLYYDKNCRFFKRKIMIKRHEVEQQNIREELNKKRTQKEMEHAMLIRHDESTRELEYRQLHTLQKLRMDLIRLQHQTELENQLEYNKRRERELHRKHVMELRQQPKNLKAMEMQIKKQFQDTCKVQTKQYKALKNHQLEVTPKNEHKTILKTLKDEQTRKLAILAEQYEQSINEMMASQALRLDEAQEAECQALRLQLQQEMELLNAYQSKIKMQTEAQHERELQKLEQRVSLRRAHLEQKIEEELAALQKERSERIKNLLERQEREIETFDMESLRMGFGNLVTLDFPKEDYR
Macrophage-stimulating protein receptor (Homo sapiens), sequence (Q04912 25-304 limits assumed): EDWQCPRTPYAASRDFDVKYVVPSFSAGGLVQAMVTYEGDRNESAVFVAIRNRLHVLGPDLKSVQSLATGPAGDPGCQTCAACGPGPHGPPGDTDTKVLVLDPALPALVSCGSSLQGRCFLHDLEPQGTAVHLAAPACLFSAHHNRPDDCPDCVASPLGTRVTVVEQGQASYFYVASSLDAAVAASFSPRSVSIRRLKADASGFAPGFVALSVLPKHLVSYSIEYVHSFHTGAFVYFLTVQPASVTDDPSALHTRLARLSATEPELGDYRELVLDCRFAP
Macrophage-stimulating protein receptor (Homo sapiens), sequence (Q04912 310-1400 limits assumed): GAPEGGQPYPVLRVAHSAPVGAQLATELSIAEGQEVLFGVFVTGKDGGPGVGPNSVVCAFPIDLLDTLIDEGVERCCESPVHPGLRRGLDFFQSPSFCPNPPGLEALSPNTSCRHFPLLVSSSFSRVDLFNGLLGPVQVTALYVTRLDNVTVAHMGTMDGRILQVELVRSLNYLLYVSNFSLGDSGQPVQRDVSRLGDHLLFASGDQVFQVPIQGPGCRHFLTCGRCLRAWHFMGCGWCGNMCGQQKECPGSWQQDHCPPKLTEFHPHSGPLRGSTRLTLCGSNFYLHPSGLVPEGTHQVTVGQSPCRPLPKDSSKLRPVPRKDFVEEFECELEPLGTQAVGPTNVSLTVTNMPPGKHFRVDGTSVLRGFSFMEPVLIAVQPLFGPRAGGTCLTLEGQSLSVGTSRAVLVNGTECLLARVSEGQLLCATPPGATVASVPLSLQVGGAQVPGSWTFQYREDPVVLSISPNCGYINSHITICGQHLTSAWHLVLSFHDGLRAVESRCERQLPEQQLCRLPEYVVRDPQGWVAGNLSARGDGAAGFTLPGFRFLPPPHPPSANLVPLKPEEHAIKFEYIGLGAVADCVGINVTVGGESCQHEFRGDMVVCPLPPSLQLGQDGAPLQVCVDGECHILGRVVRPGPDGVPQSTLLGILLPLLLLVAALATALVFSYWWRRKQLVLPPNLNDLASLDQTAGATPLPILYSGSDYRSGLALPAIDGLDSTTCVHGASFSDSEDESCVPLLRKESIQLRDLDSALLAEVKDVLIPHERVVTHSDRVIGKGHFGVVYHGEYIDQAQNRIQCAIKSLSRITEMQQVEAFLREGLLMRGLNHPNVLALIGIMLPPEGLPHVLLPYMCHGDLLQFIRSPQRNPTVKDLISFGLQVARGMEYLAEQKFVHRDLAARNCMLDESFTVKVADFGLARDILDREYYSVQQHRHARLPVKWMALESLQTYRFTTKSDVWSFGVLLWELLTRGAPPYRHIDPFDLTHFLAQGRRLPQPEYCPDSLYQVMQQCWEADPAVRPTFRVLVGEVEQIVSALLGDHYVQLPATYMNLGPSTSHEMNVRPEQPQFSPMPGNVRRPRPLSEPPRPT
High affinity nerve growth factor receptor (Homo sapiens), sequence (P04629 33-796 limits assumed): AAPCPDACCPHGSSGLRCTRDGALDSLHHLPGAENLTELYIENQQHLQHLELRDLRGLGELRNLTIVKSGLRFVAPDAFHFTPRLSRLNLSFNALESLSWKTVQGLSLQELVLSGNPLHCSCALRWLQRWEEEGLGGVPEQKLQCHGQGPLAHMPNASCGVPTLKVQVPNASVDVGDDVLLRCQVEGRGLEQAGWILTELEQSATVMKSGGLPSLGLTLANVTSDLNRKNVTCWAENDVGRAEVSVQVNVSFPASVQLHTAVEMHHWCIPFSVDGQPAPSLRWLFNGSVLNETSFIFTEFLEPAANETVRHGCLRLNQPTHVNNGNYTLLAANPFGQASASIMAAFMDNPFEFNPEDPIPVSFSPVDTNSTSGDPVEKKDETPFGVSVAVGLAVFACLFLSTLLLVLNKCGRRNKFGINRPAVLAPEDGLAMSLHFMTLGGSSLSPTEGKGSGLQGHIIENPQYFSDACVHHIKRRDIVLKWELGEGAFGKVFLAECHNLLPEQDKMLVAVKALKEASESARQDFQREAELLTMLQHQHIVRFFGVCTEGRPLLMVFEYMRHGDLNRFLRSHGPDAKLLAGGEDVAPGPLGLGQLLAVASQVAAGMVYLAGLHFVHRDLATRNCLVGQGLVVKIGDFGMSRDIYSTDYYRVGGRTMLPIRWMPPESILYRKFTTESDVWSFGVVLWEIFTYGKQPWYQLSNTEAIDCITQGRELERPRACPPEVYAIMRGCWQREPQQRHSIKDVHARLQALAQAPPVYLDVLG

An Activity [1] of 81%, an Activity [2] of 96% and an Activity [3] of 94% were found for CCc1ccc(-c2ccc3c(c2)-c2[nH]ncc2S(=O)(=O)N3C)cc1 in this work. For the same molecule, the Activity [4] was 94%, the Activity [5] was 80% and the Activity [6] was 90%. For the same molecule, the Activity [7] was 103%, the Activity [8] was 80% and the Activity [9] was 103%. The Activity [10] was 96%, the Activity [11] was 25% and the Activity [12] was 90%. For the same molecule, the Activity [13] was 90%, the Activity [14] was 78% and the Activity [15] was 98%. The Activity [16] was 88%, the Activity [17] was 103% and the Activity [18] was 73%. The Activity [19] was 61%, the Activity [20] was 93% and the Activity [21] was 98%. For the same molecule, the Activity [22] was 88%, the Activity [23] was 91% and the Activity [24] was 91%. For the same molecule, the Activity [25] was 74%, the Activity [26] was 97% and the Activity [27] was 94%. The Activity [28] was 95%, the Activity [29] was 87% and the Activity [30] was 94%. For the same molecule, the Activity [31] was 91%.
